Compound activity from PubChem BioAssay.
MOR-DOR ag-1 = OPRM1-OPRD1 heterodimerization agonism; P35372+P41143; cells, luminescence; activation, % at 9.3 µM; hit rate 0.3% among 340,000
MOR-DOR inv ag = inverse agonist of human OPRM1-OPRD1 heterodimerization. P35372+P41143. cell-based MOR-DOR heterodimer luminescence, inverse agonism. inhibition, % at 9.3 µM. hit rate 0.21% among 340,000; in the data active means inhibition above about 22%, passing the limit was not always enough
MC4R antag cAMP = antagonists of human melanocortin 4 receptor (MC4R) | hit rate 0.48% among 360,000 | MC4R-expressing cells, MTII-stimulated cAMP, LANCE TR-FRET | inhibition, % at 6.5 µM | P32245 | AID 540295;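 active means inhibition above its plate's cutoff, the mean of tested wells on that plate plus 3 SD, cut at about 29% in these data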
Target sequence (P32245 whole entry, looked up): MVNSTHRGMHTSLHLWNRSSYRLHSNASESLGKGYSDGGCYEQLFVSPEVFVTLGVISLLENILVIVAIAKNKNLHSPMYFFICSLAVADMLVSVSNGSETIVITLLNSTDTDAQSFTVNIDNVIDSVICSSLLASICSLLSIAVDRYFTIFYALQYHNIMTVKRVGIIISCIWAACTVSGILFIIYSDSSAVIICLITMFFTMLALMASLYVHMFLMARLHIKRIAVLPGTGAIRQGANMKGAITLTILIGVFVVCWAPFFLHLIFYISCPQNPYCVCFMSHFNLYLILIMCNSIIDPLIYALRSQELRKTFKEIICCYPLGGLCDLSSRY
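Test system: U2OS cells stably expressing human melanocortin 4 receptor (MC4R); also added: Melanotan II challenge; compound: 6.5 µM single dose; timing: 30-min compound preincubation, 1-h Melanotan II challenge, 1-h detection, room temperature; signal: Eu-cAMP/anti-cAMP TR-FRET, emission 671 nm; repeats: one well per compound, no replicates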
HTR5A ag ctr = HTR5A agonism, opioid heterodimer counter-screen; AID 504692; hit rate 0.61% among 340,000; HTR5A agonist assay, luminescence, cell-based; P47898; activation, % at 9.3 µM; in the data active means activation mostly above about 9.5%, no sharp cut-off; inactive means mostly below about 7.6%
Target sequence (P47898 whole entry, looked up): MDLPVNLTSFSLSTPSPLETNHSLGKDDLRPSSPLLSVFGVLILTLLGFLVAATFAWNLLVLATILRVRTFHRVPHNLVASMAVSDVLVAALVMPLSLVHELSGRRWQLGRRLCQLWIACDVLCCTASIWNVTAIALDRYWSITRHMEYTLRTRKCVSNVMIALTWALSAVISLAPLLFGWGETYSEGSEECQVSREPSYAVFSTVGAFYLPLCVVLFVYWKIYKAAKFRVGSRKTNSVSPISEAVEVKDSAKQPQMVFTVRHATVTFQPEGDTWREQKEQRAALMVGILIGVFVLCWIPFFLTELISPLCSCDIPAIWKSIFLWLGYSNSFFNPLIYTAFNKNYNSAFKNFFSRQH
MC4R ag barr = activates human MC4R beta-arrestin recruitment; AID 540308; hit rate 0.98% among 360,000; U2OS MC4R beta-arrestin complementation, luminescence; percent of melanotan II response, DMSO zero; activation, % at 8.9 µM; P32245;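 active means activation above a per-plate cutoff, the mean activation of sample wells on that plate plus 3 SD, cut at about 8% in these data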
HTR5A inv ctr = HTR5A inverse agonism, opioid heterodimer counter-screen; P47898; HTR5A cell line, luminescence; inhibition, % at 9.3 µM; hit rate 0.083% among 340,000; AID 504634; in the data active means inhibition mostly above about 23%, no sharp cut-off; inactive means mostly below about 18%
MOR-DOR ag-2 = promotes OPRM1-OPRD1 heterodimerization in HTR5A counter-screen; activation, % at 9.3 µM; U2OS counter-screen cells, complementation luminescence, 3 h; AID 504913; hit rate 13% among 800; shares compounds with HTR5A ag ctr
HTR5A ag confirm = HTR5A (human) agonism, confirmation. HTR5A agonist cell assay, luminescence. activation, % at 9.3 µM. hit rate 17% among 800. shares compounds with HTR5A ag ctr; in the data active means activation above about 17%
Large screens that a line does not name were inactive (follow-up assays come after a bar, where shown). Rows were chosen to be rich in hits. Some 2.4% of all compounds tested hit in one or more screens of this group. Unless noted, no stated cut-off is given here; in the data, active means activation above about 18%; inactive means the rest.

Cc1cc(C(=O)COC(=O)c2ccc(O)cc2O)c(C)n1-c1ccc(OC(F)F)cc1	HTR5A ag ctr 27 | MOR-DOR ag-2 inactive | HTR5A ag confirm 25
CCCCCc1ccc(S(=O)(=O)Nc2cc(C)ccn2)cc1	HTR5A ag ctr 17 | MOR-DOR ag-2 inactive | HTR5A ag confirm inactive
COc1ccc(/C=C/C(=O)NC(=S)Nc2ccc(Br)cn2)cc1	none
O=C1C(Cc2ccccc2)Nc2ncnc(N3CCCCC3)c2N1Cc1ccc(Cl)cc1 (stereo not drawn)	none
Cc1nc2ccc(NC(=O)c3cccs3)cc2c(=O)n1Cc1ccc(Cl)cc1	HTR5A ag ctr 15 | MOR-DOR ag-2 inactive | HTR5A ag confirm inactive
COc1cc(OC)c(C#N)c(S(=O)(=O)Cc2ccccc2)c1	none
NC(=O)CC(NC(=O)Cc1ccc(Br)cc1)c1ccc(N2CCC(N3CCCC3)CC2)c([N+](=O)[O-])c1 (stereo not drawn)	none
CN(C)c1ccc(NC(=S)N2CCN(c3ncc(C(F)(F)F)cc3Cl)CC2)cc1	HTR5A ag ctr 16 | MOR-DOR ag-2 inactive | HTR5A ag confirm inactive
Cc1c(N=C/C=C2\N(C)c3ccccc3C2(C)C)c(=O)n(-c2ccccc2)n1C	HTR5A ag ctr 48.4 | MOR-DOR ag-2 inactive | HTR5A ag confirm 31.9
COc1ccc(NC(=O)Cn2cnc3ccccc3c2=O)cc1OC	none
CN(C)c1nc(Cl)nc2c1nc(Cl)n2C1CCCCO1 (stereo not drawn)	none
COc1cccc(C(=O)NNC(=O)Cc2ccc([N+](=O)[O-])cc2)c1	none
CC1(C)Cc2cccc(OCC(=O)Nc3ccccc3F)c2O1	none
c1ccc2c(NCCc3c[nH]c4ccccc34)c3ccccc3nc2c1	HTR5A ag ctr 17 | MOR-DOR ag-2 inactive | HTR5A ag confirm inactive
CN(C(=O)COC(=O)c1ccc([N+](=O)[O-])cc1N)c1ccccc1	none
CN(C)S(=O)(=O)c1ccc(NC(=O)COc2cccc3c2OC(C)(C)C3)cc1	HTR5A ag ctr 24 | MOR-DOR ag-2 inactive | HTR5A ag confirm 46
CC(=O)Nc1cccc(NS(=O)(=O)c2cc3c4c(c2)CCN4C(=O)CC3)c1	none
CC(=O)Nc1cc(-c2ccc(CO)cc2)cn2c(-c3ccc(F)cc3)cnc12	none (no result: MOR-DOR ag-1, MOR-DOR inv ag, HTR5A ag ctr, HTR5A inv ctr)
CN(CC(=O)Nc1ccc(F)cc1)C(=O)CCc1nc2sc3c(c2c(=O)[nH]1)CCCC3	none
COc1cc(C(C)=O)ccc1OCC(=O)NCC(c1ccc(F)cc1)N1CCOCC1 (stereo not drawn)	none
Cc1ccc2ccccc2c1CSc1nc(N)nc2c1ncn2CC(C)C	HTR5A ag ctr 15 | MOR-DOR ag-2 inactive | HTR5A ag confirm inactive
Cc1cc(C)c(OCCCCNCc2ccccc2)c(Cl)c1	HTR5A ag ctr 19.4 | MOR-DOR ag-2 inactive | HTR5A ag confirm inactive
COc1ccc(OC)c(NC(=O)CSc2nc3nc(C)cc(C)n3n2)c1	HTR5A ag ctr 17 | MOR-DOR ag-2 inactive | HTR5A ag confirm inactive
CC(Sc1cnc2ccccc2n1)C(=O)O (stereo not drawn)	none
Cc1noc(C)c1C(=O)OCC(=O)Nc1ccccc1C(=O)NC(C)c1ccccc1 (stereo not drawn)	HTR5A ag ctr 16.8 | MOR-DOR ag-2 inactive | HTR5A ag confirm inactive
COc1ccc(OCCCC(=O)Nc2ccc(N3CCCCC3)cc2)cc1	none
COc1ccc(S(=O)(=O)N2CCCCC2c2cc(C(=O)N3CCOCC3)no2)cc1 (stereo not drawn)	none (no result: MOR-DOR ag-1, MOR-DOR inv ag, HTR5A ag ctr, HTR5A inv ctr)
CCOc1cc(CNCC2CCCN2CC)cc(Cl)c1OC (stereo not drawn)	HTR5A ag ctr 19 | MOR-DOR ag-2 inactive | HTR5A ag confirm inactive
CCOc1nc(-c2ccc(Cl)cc2)nc2ccccc12	none
O=C(Cn1cc(CNC(=O)C2CCCCC2)nn1)Nc1cc(C(F)(F)F)ccc1Cl	HTR5A ag ctr 20 | MOR-DOR ag-2 inactive | HTR5A ag confirm inactive
COc1ccc(CC(C)N2CCN(c3cccc(C(F)(F)F)c3)CC2)cc1OC (stereo not drawn)	HTR5A ag ctr 33 | MOR-DOR ag-2 inactive | HTR5A ag confirm 29
O=C(CCC1CCCC1)N[C@@H](Cc1ccc(O)cc1)C(=O)O	none
Cc1ccc2sc(N(CCCN(C)C)C(=O)CCS(=O)(=O)c3ccccc3)nc2c1C	HTR5A ag ctr 15.2 | MOR-DOR ag-2 inactive | HTR5A ag confirm inactive
COc1cccc(/C=N/NC(=O)c2ccc(OCc3cccc(Br)c3)cc2)c1	none
CCC(C)NS(=O)(=O)c1ccc(S(=O)(=O)N(CC(=O)Nc2ccccc2)Cc2ccco2)cc1 (stereo not drawn)	HTR5A ag ctr 15 | MOR-DOR ag-2 inactive | HTR5A ag confirm inactive
CCOc1ccc(NC(=O)c2cc(=O)[nH]c3ccccc23)cc1	HTR5A ag ctr 16 | MOR-DOR ag-2 21 | HTR5A ag confirm inactive
CN(Cc1ccccc1)S(=O)(=O)c1ccc2c(c1)n(C)c(=O)n2C	HTR5A ag ctr 16.1 | MOR-DOR ag-2 inactive | HTR5A ag confirm inactive
COc1ccccc1C(CNC(=O)c1cccc(S(=O)(=O)Nc2ccc(F)cc2)c1)N1CCCC1 (stereo not drawn)	HTR5A ag ctr 65 | MOR-DOR ag-2 inactive | HTR5A ag confirm inactive
O=C(CN1C(=O)CSc2ncccc21)NCCN1CCOCC1	HTR5A ag ctr 16 | MOR-DOR ag-2 inactive | HTR5A ag confirm inactive
O=C(CCC(=O)c1ccccc1)NCCc1c[nH]c2ccccc12	HTR5A ag ctr 94 | MOR-DOR ag-2 inactive | HTR5A ag confirm 89
COc1ccc2[nH]c3c(c2c1)CCNC3(C)CCc1ccc(Cl)nc1 (stereo not drawn)	HTR5A ag ctr 21 | MOR-DOR ag-2 inactive | HTR5A ag confirm 34
O=C(Cc1ccc(S(=O)(=O)N2CCOCC2)s1)OCc1ccc(Cl)cc1	none
COc1ccc(Cn2c(N)c(S(=O)(=O)c3cccs3)c3nc4ccccc4nc32)cc1	HTR5A ag ctr 15.1 | MOR-DOR ag-2 inactive | HTR5A ag confirm inactive
Cc1cc(NC(=O)c2sccc2C)n(-c2nc3ccccc3[nH]2)n1	none
CCN(CC)c1ccc(C(=S)NCc2ccccc2)cc1	none
O=C(NCc1cccc(C(F)(F)F)c1)C1CCCN(c2ncccn2)C1 (stereo not drawn)	none
CCN(CC)C(CNC(=O)CSc1nnnn1-c1c(C)cccc1C)c1ccco1 (stereo not drawn)	HTR5A ag ctr 20 | MOR-DOR ag-2 inactive | HTR5A ag confirm 29
